Hits are enriched below; roughly 2.3% of the tested compounds scored in any of these assays.
CHT inh: inhibitors of human choline transporter CHT. High affinity choline transporter 1 (Homo sapiens), Q9GZV3. CHT-expressing cells, membrane potential dye, choline response; active compounds read low. B-score at 10 µM. 310,000 compounds, 0.86% hits. AID 488975, 2010;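 active = B-score over 3 SD under the library average, and starting fluorescence ratio not unusually high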;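 also: choline stimulus applied at its EC90 after an EC20 pre-addition; B-score computed on integrated fluorescence ratio after choline addition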
CHT allo act: CHT positive allosteric modulators, primary screen, cell-based, membrane potential dye, choline EC20. B-score at 10 µM. CHT-expressing cells; active compounds read high; LV-AA mutant CHT in HEK293 cells. AID 488977, 2010. High affinity choline transporter 1 (Homo sapiens), Q9GZV3. 310,000 compounds, 0.49% hits;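 active = initial fluorescence not abnormally high and integrated response B-score, plate-corrected, over 3 SD above library mean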
T cell HTS: modulators of CD8 T cell-vesicle binding, primary screen, mouse 2C CD8+ T cells, flow cytometry; 2C CD8+ T cell-vesicle binding; active compounds read low; response (vesicle binding), % at 7 µM; 330,000 compounds, 0.068% hits; AID 2052, 2009;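 active = response, share of CD8 T cells binding vesicles, and their 90th percentile fluorescence all below set limits, cut at about 80% in these data, passing the limit was not always enough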;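 also: values below 100% mean blocked vesicle binding to the CD8+ T cells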
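Assay system: 2C TCR transgenic mouse naive CD8+ T cells, MACS-purified | Read-out: CD8+ gate FL2 mean fluorescence as % of same-row positive control | Signal: High-throughput flow cytometry with anti-B7-1 and anti-CD8 staining | Timing: Binding step 1.5 h, 37 °C, antibody labelling 20 min, ice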
GPR7 antag: GPR7 receptor antagonists, primary screen, cell-based, fluorescence, single concentration; GPR7-expressing cells, fluorescence antagonist assay; inhibition, % at 4.4 µM; Neuropeptides B/W receptor type 1 (Homo sapiens), P48145; 290,000 compounds, 1.1% hits; in the data active = inhibition above about 16%, passing the limit was not always enough;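 also: cells stimulated with the agonist NPW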
Pemphigus Ab inh: inhibitors of pemphigus antibody binding to DSG3, primary screen, biochemical, bead-based, flow cytometry, scFv-GFP; Desmoglein-3 (Homo sapiens), P32926; DSG3-coupled beads, scFv-anti-DSG3-GFP binding; active compounds read low; binding (percent of control), % at 10 µM; 310,000 compounds, 0.48% hits;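 active = binding more than 3 SD below its plate's average and above zero; inconclusive = below that plate limit but binding exactly zero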;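 also: hits lower antibody fragment binding to DSG3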
pCIP destab: p/CIP-EGFP fusion destabilizers, primary screen, fluorescence, F442A cells; Q05BA5; 16 h; decrease of EGFP signal, % at 10 µM; 290,000 compounds, 0.01% hits;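 active = EGFP signal decrease of at least 30% at 10 µM or well 3 SD below plate mean, unless failing retest; inactive = the rest, including hits failing retest or dose response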
Numbers stand for hits; n = inactive; u = inconclusive; x = not tested or not shown.

SMILES	CHT inh	CHT allo act	T cell HTS	GPR7 antag	Pemphigus Ab inh	pCIP destab
Cc1cc(C)nc(NC(=O)c2ccc(C)c([N+](=O)[O-])c2)n1	n	n	n	n	n	n
CCOC(=O)c1cnc(C(C)(C)C)[nH]c1=O	n	n	n	n	x	n
O=C(c1ccc(Cl)cc1)[C@@H]1[C@@H]2C(=O)N(c3ccccc3)C(=O)[C@@H]2C2c3ccccc3C=NN21 (some centres undefined)	n	n	n	n	77.9	n
c1ccc(N=NC2=NN(c3ccccc3)CS2)cc1	x	x	x	x	n	x
O=c1[nH]c2cc([N+](=O)[O-])ccc2c2cc(Br)ccc12	x	x	x	x	n	x
COc1ccc(OC)c(NC(=O)CCNS(=O)(=O)c2ccc3c(c2)CC(C)N3C(C)=O)c1 (centres undefined)	x	x	x	x	n	x
Cc1ccc(NS(=O)(=O)c2ccc3c(c2)OCCCO3)cc1S(=O)(=O)N1CCOCC1	x	x	n	x	n	x
C/C(=N\Nc1nc2ccccc2nc1C)c1ccccc1O	n	n	n	n	78.0	n
O=C(Nc1ccc(C(O)(C(F)(F)F)C(F)(F)F)cc1)c1ccc(Cl)c([N+](=O)[O-])c1	n	n	n	43.1	n	n
CCOC(=O)c1[nH]c2ccccc2c1NC(=O)C(CC)CC	n	n	n	n	-14.1	n
C#CCOCCOCCOCCNc1nc(N2CCN(C(=O)Cn3cc(CC(C)O)nn3)CC2)nc(N2CCN(C(=O)[C@H](C)n3cc(CCC(=O)O)nn3)CC2)n1 (some centres undefined)	x	x	x	x	n	x
CCOC(=O)c1cnc(=O)[nH]c1C	n	n	0.0	x	x	n
COc1cccc(NC(=O)/C=C/c2ccc(S(=O)(=O)N3CCOCC3)cc2)c1	x	x	n	x	73	x
COCc1ccc(C(=O)Nc2cccc(S(=O)(=O)N(C)c3ccccc3)c2)cc1	x	x	n	x	28	x
O=C(NCc1nnnn1-c1ccc(F)cc1)c1cc2ccccc2o1	x	x	x	x	n	x
CC(C)[C@H](NC(=O)OCc1ccccc1)C(=O)OCC(=O)N1CCCCC1	x	x	x	x	n	x
c1ccc(C(c2nnnn2Cc2cccs2)N2CCN(C3CCCC3)CC2)cc1 (centres undefined)	n	n	n	n	n	n
O=C(c1ccco1)c1cn(CC(=O)N2CCCc3ccccc32)c2ccccc12	n	n	n	19	n	n
O=C1NC(Cc2ccccc2)c2nc3cc(Cl)ccc3c(=O)n2-c2ncccc21 (centres undefined)	x	x	x	x	n	x
Cc1ccc(Sc2ccc(NC(=O)c3ccc(S(C)(=O)=O)cc3Cl)cc2)cc1	n	n	n	n	-16	n
Cc1nn(-c2ccccc2)nc1-c1nnc(-c2ccc(C(F)(F)F)cc2)o1	n	n	n	n	76	n
COc1ccc(C(=O)c2ccc(OC)c(N)c2)cc1N	n	12	n	n	n	n
CC(C)c1ccc(OCc2ccc(C(=O)N3CCCC3)o2)cc1	n	7.1	n	n	x	n
Cc1ccnn1CCC(=O)N1CCCC(Nc2ccc(F)c(F)c2)C1 (centres undefined)	n	n	n	n	0.9	n
C=Cn1cc[n+](CC(=O)c2ccc(C)cc2)c1	n	n	n	n	n	n
SMILES	CHT inh	CHT allo act	T cell HTS	GPR7 antag	Pemphigus Ab inh	pCIP destab
CC(=O)NNC(=S)Nc1cc(S(=O)(=O)N(C)C)ccc1C	n	n	n	n	n	n
CCCC(=O)N1CCN(c2nc(CC(C)C)c3c(c2C#N)CCC3)CC1	n	7	n	n	n	n
COc1ccc(-c2n(CC(=O)OC3CC(C)CCC3C(C)C)c3ccccc3[n+]2C)cc1 (centres undefined)	x	x	x	93	n	n
CCN1C[C@@H]2[C@@H]3C(=O)N(Cc4ccccc4)C(=O)[C@@H]3[C@](CC)(C1=O)N2C(=O)c1ccc(Cl)c(Cl)c1	x	x	x	x	n	x
CCN1CCCC1CNC(=O)C1CCN(Cc2nc(-c3cccc(Br)c3)oc2C)CC1 (centres undefined)	n	8.3	n	n	n	n
O=S(=O)(c1ccccc1)N1CCC(O)(CSc2ccc(F)cc2)CC1	n	n	n	17.9	n	n
CN1OC[C@@H]2CN(C(=O)CCc3ccccc3)[C@H](c3cccc(N4CCOCC4)c3)C[C@@H]21	x	x	x	x	n	x
